# Screens deposited in PubChem BioAssay by The Scripps Research Institute Molecular Screening Center.
# Rows were chosen to be rich in hits. Some 1.8% of all compounds tested hit in one or more screens of this group.
# MBD2 DNA inh = inhibitors of human MBD2 binding to methylated oligonucleotide; Q9UBB5; AID 686964; inhibition, % at 4.4 µM; 370,000 tested, 0.31% active; TR-FRET; in the data active means inhibition above about 13%
# Target sequence (Q9UBB5 whole entry, looked up): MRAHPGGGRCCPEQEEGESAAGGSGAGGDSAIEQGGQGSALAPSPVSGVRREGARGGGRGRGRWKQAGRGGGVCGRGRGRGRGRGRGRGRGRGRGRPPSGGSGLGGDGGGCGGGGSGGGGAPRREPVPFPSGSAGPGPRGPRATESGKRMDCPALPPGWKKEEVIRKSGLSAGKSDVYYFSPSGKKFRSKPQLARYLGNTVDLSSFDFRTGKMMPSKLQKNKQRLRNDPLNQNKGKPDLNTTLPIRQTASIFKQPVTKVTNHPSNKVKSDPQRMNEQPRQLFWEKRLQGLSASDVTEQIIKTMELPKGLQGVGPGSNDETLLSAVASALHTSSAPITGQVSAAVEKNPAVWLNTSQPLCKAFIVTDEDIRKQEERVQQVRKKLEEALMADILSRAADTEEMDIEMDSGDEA
# UHRF1 binding = human UHRF1 methylated DNA binding inhibitors. inhibition, % at 4.4 µM. Q96T88. AID 687016. 370,000 tested, 0.75% active. UHRF1 binding to methylated oligo, TR-FRET; in the data active means inhibition above about 21%;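 further: UHRF1 SRA domain binding a hemimethylated CpG hairpin DNA probe; 0% = median of test compound wells and 100% = reference inhibitor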
# TDP2 absorb = TDP2 (human) inhibition, absorbance primary screen. O95551. recombinant TDP2, T5PNP hydrolysis, p-nitrophenol absorbance 415 nm. inhibition, % at 12.8 µM. 370,000 tested, 0.34% active. AID 720702;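 active means inhibition above the mean of all tested compounds plus 3 SD, set per campaign, cut at about 25% in these data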;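 further: 0% = DMSO with enzyme and 100% = buffer with substrate but no TDP2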
#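 System: recombinant human TDP2 / Amount: 120 nM TDP2 per well / Also added: 5 mM T5PNP chromogenic substrate / Doses: 12.8 µM single point, 1% DMSO / Incubation: 2 h at 37 °C / Detection: p-Nitrophenol epi absorbance / Evaluation: % inhibition relative to enzyme-containing and enzyme-free wells / Repeats: singlicate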
# LEDGF integ inh = blocks HIV-1 LEDGF/p75-dependent DNA integration; inhibition, % at 3.7 µM; TR-FRET IN-LEDGF/p75 DNA integration, Eu/Cy5; 370,000 tested, 0.64% active;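 active means inhibition above the screen-wide mean plus 3 SD, cut at about 13% in these data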;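 further: signal is the Cy5 over europium emission ratio at 671 and 618 nm; 0% = plate median of compound wells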
# HCV core dimer = HCV core protein dimerization inhibition; TR-FRET GST/Flag-core106 dimerization, 1536-well; inhibition, % at 5 µM; 300,000 tested, 0.33% active; AID 1899;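 active means inhibition above the mean of all tested compounds plus 3 SD, set per screening campaign, cut at about 45% in these data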
#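 System – GST-tagged and Flag-tagged HCV core protein residues 1-106 · Repeats – one well for each compound · Technique – TR-FRET 671 and 617 nm emission · Doses – one concentration, 5 µM, in 0.5% DMSO · Times – 4 h, 22.5 °C incubation · Also added – Eu donor and XL665 acceptor anti-tag antibodies · Measure – percent inhibition of core106 dimerization signal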
# TDP2 inh conf = confirmation of human TDP2 inhibitors; shares compounds with TDP2 absorb; inhibition, % at 12.8 µM; 1,100 tested, 22% active; AID 743263; recombinant human TDP2, absorbance read-out; in the data active means inhibition above about 25%;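 further: 0% = vehicle with enzyme and 100% = no enzyme buffer only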
# * hit, by the source's call; x = no result shown.
SMILES,MBD2 DNA inh,UHRF1 binding,TDP2 absorb,LEDGF integ inh,HCV core dimer,TDP2 inh conf
COC(=O)[C@]1(CNC(=O)c2cc(F)ccc2F)CC(=O)N(C)[C@@H]1c1ccccc1,-2.7,-1.5,2.3,-0.2,x,x
COC(=O)[C@]12C[C@H](CC(=O)N3CCC(c4ccccc4)CC3)C(=O)N(Cc3cccc4ccccc34)C1=C[C@H](COCc1ccccc1)O[C@@H]2C,-1.1,1.1,-3.7,-5.2,x,x
COc1ccc(CN(C(=O)c2ccc(C)cc2)C2CCS(=O)(=O)C2)cc1 (configuration not stated),1.7,-1.7,-10.3,0.0,2.5,x
Cc1ccccc1N1CC(C(=O)Nc2ccc(S(=O)(=O)N3CCCCC3)cc2)CC1=O (configuration not stated),0.7,1.5,25.1*,3.6,-3.8,3.8
O=C(NC1(O)C(=O)c2ccccc2C1=O)c1ccc(C(F)(F)F)cc1,-9.2,-2.3,37.2*,5.5,-21.7,83.1*
Cc1[nH]c(C)c(S(=O)(=O)N(C)Cc2ccccc2)c1C(=O)N1CCCC1,-7.9,-8.9,27.6*,2.5,-9.3,-3.6
COc1ccc(/C=N/NC(=O)c2nnn(-c3nonc3N)c2CN(C)c2ccccc2)cc1,3.0,0.3,26.9*,1.2,10.5,6.8
COC(=O)[C@]12C[C@H](CC(=O)NCCC(C)C)C(=O)N(CCC3=CCCCC3)C1=C[C@H](C(C)C)O[C@@H]2C1CC1,0.6,0.8,-9.4,-3.0,x,x
Cc1cccc(NC(=O)C(Cc2ccccc2)c2nn[nH]n2)c1C (configuration not stated),2.9,1.6,27.9*,-0.3,-8.0,2.0
COC(=O)CCC(=O)OC1(C)C(=O)C=C2C=C(C3CC3)N(C3CC3)C=C2C1=O (configuration not stated),-1.3,2.4,37.9*,6.8,-1.3,9.8
O=C1C(=C(I)I)c2ccccc2-c2ccccc21,-3.9,-0.5,97.8*,-20.4,x,88.4*
COc1ccc(COC(=O)c2cccc(S(=O)(=O)N3CCN(C(C)=O)CC3)c2)cc1F,2.0,-2.9,25.2*,-1.0,-4.0,6.6
Cc1ccc([C@H](C)NC(=O)C2=C(N)N(S(=O)(=O)c3ccc(C)cc3)C(C(=O)c3ccccc3)C2c2ccccc2Cl)cc1 (some centres not stated),4.0,-1.1,2.2,1.2,x,x
CCCCn1[nH]c(-c2ccccc2)cc1=O,2.3,-4.2,47.2*,7.4,-4.8,9.8
COc1ccc(-c2cc(C(=O)NN=Cc3ccc(C)s3)[nH]n2)cc1,6.5,-2.7,-2.6,-4.2,x,x
COC(=O)C1CN(C2CCCC2)CCS(=O)(=O)N1Cc1ccc(OC)cc1 (configuration not stated),0.5,-2.5,-2.1,2.8,x,x
Cc1ccc(NC(=O)OCCCN2C(=O)CCC23CCC(C)CC3)cc1C (configuration not stated),-5.5,-1.8,10.0,2.1,x,x
C#CCN1CC(N(C)CCOC(=O)c2cc(C)cc(C)c2)CS1(=O)=O (configuration not stated),-4.5,-1.0,-2.2,0.1,x,x
Cc1cccc(-c2cccc3c4c([nH]c23)[C@@H]2C[C@H](N(C)C(=O)Nc3ccccc3)[C@H]([C@H](C)O)CN2CC4)c1,1.1,1.3,-10.4,5.1,x,x
CCCSc1nc2cc(C)c(C)cc2n1CC(O)CO (configuration not stated),-0.5,2.3,-12.5,-3.7,-1.8,x
COc1ccc(NC(=O)c2cc(-c3ccc(C)c(C)c3O)n[nH]2)cc1Cl,-2.2,0.8,74.8*,2.2,5.8,2.1
C=CCN1[C@H](CC(C)C)COc2cccc(N3CCSCC3)c2S1(=O)=O,0.6,-1.0,6.4,3.5,x,x
Cc1ccc(Cn2cc(CN(C(C)(C)C)S(=O)(=O)c3ccc(F)cc3Br)nn2)cc1,5.8,0.4,-0.5,-4.5,x,x
O=C1CC(Cc2ccccc2)C(=O)N1CCc1ccc2c(c1)OCO2 (configuration not stated),7.0,3.1,-0.9,-0.4,-3.4,x
Cc1ccc(NC(=O)C2CCN(S(=O)(=O)c3ccccc3)CC2)cc1,-5.7,-2.4,30.4*,-3.6,-2.9,5.5
SMILES,MBD2 DNA inh,UHRF1 binding,TDP2 absorb,LEDGF integ inh,HCV core dimer,TDP2 inh conf
CC(=O)c1ccc2c(c1)C1C=CCC1C(c1ccncc1)N2 (configuration not stated),-1.7,-11.1,31.9*,2.1,2.9,14.2
C=CCSc1nnc(COc2ccc(=O)n(-c3ccccc3)n2)n1CC,-2.7,-1.9,24.6*,-1.5,-1.1,5.8
c1ccc(-c2cc(-c3nnc4sc(Cc5cccs5)nn34)[nH]n2)cc1,6.5,1.0,4.0,-1.3,x,x
COc1ccc(N2C(=O)CC(Nc3ccc(N4CCOCC4)cc3)C2=O)c(OC)c1 (configuration not stated),-9.3,-5.9,24.6*,11.5,-6.1,6.9
Cc1ccc(C)c(S(=O)(=O)Nc2ccc(O)c3ccccc23)c1,-17.0,-0.5,42.2*,8.3,-2.1,15.1
Cc1cc(C)c(C(N)=O)c(Nc2cccc3ccccc23)n1,-5.0,-8.5,24.7*,8.8,-2.9,8.5
CC(C)N(Cc1ccccc1)C(=S)NC(=O)C1(C)CC1(Cl)Cl (configuration not stated),-0.5,-2.6,25.5*,5.6,-3.5,4.8
O=C1CCCN1CC(O)CS(=O)(=O)Cc1ccccc1 (configuration not stated),-0.7,1.2,0.2,-4.7,2.4,x
COc1ccc2c(c1)c[n+](C)c1c3cc(OC)c(OC)cc3ccc21,9.9,-37.8,-2.2,-0.1,x,x
COC1=C(Nc2ccc(C)cc2)C(=O)c2ccccc2C1=O,-9.9,-9.3,55.0*,2.5,-47.3,15.6
Cc1ccc(S(=O)(=O)N2CCOCC2)cc1C(=O)OCC(=O)NC1CC1,4.0,-0.8,-5.0,2.4,x,x
Cc1ccc(-n2c(SCC(=O)c3ccc(F)cc3)nnc2-c2cccnc2)cc1,-5.4,0.6,3.4,-0.5,x,x
CN[C@H]1C[C@H]2c3[nH]c4c(-c5ccc6c(c5)OCO6)cccc4c3CCN2C[C@H]1[C@H](C)O,3.1,0.5,-4.0,-0.2,x,x
CC(C)(C)c1nnc(N/N=C/c2ccccc2)n(N)c1=O,2.6,-1.5,2.5,-4.1,-0.7,x
CC1=NN(c2ccccc2)C(=O)/C1=C\c1ccc(Br)s1,1.9,-0.5,52.1*,5.1,14.8,27.6*
CCCN1CCN(C(=O)c2ccc(F)c(S(=O)(=O)N3CCOCC3)c2)CC1,7.8,0.1,38.8*,1.4,x,3.3
O=c1c2cc3cccnc3nc2ncn1Cc1cccs1,0.6,-1.6,8.9,-5.5,x,x
COC(=O)[C@]12C[C@H](CC(=O)NCC3CCCCC3)C(=O)N(Cc3ccc(Cl)cc3Cl)C1=C[C@H](C(C)(C)C)O[C@@H]2C,-3.8,0.2,5.3,-1.9,x,x
CCOC(=O)C1CCN(CC(=O)N2C(C)CCCC2C)CC1 (configuration not stated),-1.2,0.0,26.5*,-0.5,-2.8,1.2
CCOC(=O)c1c(S(=O)(=O)NCC(=O)Nc2ccccc2F)c(C)n(C)c1C,0.5,-1.0,24.7*,-3.5,-8.1,7.4
COc1cc(NC(=O)CNc2cccc(S(=O)(=O)N3CCCC3)c2)cc(OC)c1,0.8,-0.9,7.7,-3.1,-0.8,x
CCOc1ccc(C(=O)NCC(C)C)cc1,-4.1,-0.5,3.0,1.7,-6.2,x
O=C(NCc1ccc(F)cc1)C1CC(=O)N(Cc2ccco2)C1 (configuration not stated),-8.0,-2.6,25.2*,1.6,-11.7,-5.7
